Experimental data collected from several papers.
Protocols differ between the studies behind these lines.
Target: Rho-associated protein kinase 2 (ROCK2, Homo sapiens, UniProt O75116)

Compound	assay	setting	quantity	value
CS(=O)(=O)CCNCc1ccc(-c2ccc3ncnc(Nc4ccc(OCc5cccc(F)c5)c(Cl)c4)c3c2)o1	cell-free assay	0.5 µM	remaining signal	92.7%
CCOc1cc(-c2nncn2C)ccc1Nc1ncc2cc(C)nc(NCC(C)(C)C)c2n1	enzyme activity, inhibitor, FRET	1 µM	inhibition	< 15%
O=C(Nc1cnn(-c2csc(C(=O)NC3COC3)c2)c1)Nc1ccccc1Cl	enzyme activity, inhibitor	5 µM	remaining activity	100%
CNc1cccc2cc(C(=O)Nc3ccc(C(=O)O)cc3)c(=O)[nH]c12	enzyme activity, inhibitor	10 µM	inhibition	7.9%
Cc1ccc(NC(=O)c2ccc(C)c(C(F)(F)F)c2)cc1C#Cc1nn(C2CCC(O)CC2)c2ncnc(N)c12 (stereo not drawn)	cell-free assay	10 µM	remaining signal	56%
CC(=O)C1=C(C)N(c2cccc(C(F)(F)F)c2)C(=O)N[C@@H]1c1ccc(C#N)nc1	cell-free assay, competition with immobilised ligand	1 µM	remaining binding	86.1%
Nc1nc(NC2CCCCC2)sc1C(=O)c1ccccc1	enzyme activity, inhibitor	10 µM	remaining activity	97%
CC(C)c1ccc(NC(=O)c2cccs2)c(-c2nc3ccccc3[nH]c2=O)c1	enzyme activity, inhibitor	1 µM	activity vs control	119%
O=C1Nc2ccc(Cl)cc2C1=Cc1cc(Cl)c(O)c(Cl)c1	cell-free assay	0.5 µM	remaining signal	90.6%
Cc1c(NC(=O)c2cc(C(N)=O)nc3cc(F)ccc23)c(C(F)(F)F)nn1Cc1ccc(C(C)(C)C)cc1	cell-free assay, competition with immobilised ligand	1 µM	remaining binding	100%
Cc1cnc(NC2CCOCC2)nc1-n1cnc(C(=O)NC(CN)c2cc(F)cc(Cl)c2)c1 (stereo not drawn)	enzyme activity, inhibitor, radiometric	1 µM	remaining activity	25%
CO[C@@H](C)c1c(Nc2ccc([C@@H](N(C)C(=O)C3CCS(=O)(=O)CC3)C(F)(F)F)cc2)cnc2cc(Cl)nn12	cell-free assay, competition with immobilised ligand	1 µM	remaining binding	100%
CNCc1ccc(-c2cc(-c3nc(-c4ccc(S(=O)(=O)C(C)C)cc4)cnc3N)on2)cc1	enzyme activity, inhibitor	2 µM	inhibition	13%
Fc1cccc(-n2cnc3c(NCc4nc5c(F)c(F)ccc5[nH]4)nc(N4CCOCC4)nc32)c1	binding, competition with immobilised ligand	10 µM	binding vs control	54%
CCCOc1ccc(OC)c(F)c1C(=O)c1ccc(C(=O)N[C@@H]2CNC[C@H]2NC(=O)c2ccc3[nH]ncc3c2)cc1	enzyme activity, inhibitor	0.5 µM	remaining activity	6%
CC(C)(C)c1nc2c(s1)c1nc(N)ncc1c1ccc(NS(=O)(=O)c3c(F)cccc3F)c(F)c12	enzyme activity, inhibitor, radiometric	1 µM	remaining activity	100%
O=C(NCc1ncc(C(F)(F)F)cc1Cl)c1ccc2c(c1)C1(CCS(=O)(=O)CC1)[C@H](C1CC1)N2S(=O)(=O)c1ccc(F)cc1	cell-free assay, competition with immobilised ligand	1 µM	remaining binding	95%
N#CCCc1ccc2c(c1)-c1[nH]c3ccc([N+](=O)[O-])cc3c1CC(=O)N2	cell-free assay	0.5 µM	remaining signal	28.6%

Compound	assay	setting	quantity	value
Cn1cnc(Br)c1C1=CN(c2ncnc3[nH]cnc23)CCS1	enzyme activity, inhibitor, radiometric	2 µM	inhibition	77.6%
NS(=O)(=O)c1cc(NC(=O)C2(c3ccccc3Cl)CC2)ccc1Oc1cccc(Cl)c1	cell-free assay, competition with immobilised ligand	1 µM	remaining binding	100%
Cc1ccc(Nc2nccc(N(C)c3ccc4c(C)n(C)nc4c3)n2)cc1S(N)(=O)=O	enzyme activity, inhibitor	10 µM	inhibition	-27%
COc1cc(Cl)c(C(=O)N[C@@H](CN[C@H]2CC[C@@H](N)CC2)Cc2ccc(C#N)cc2)cc1-c1ccc(CN[C@H](C)c2ccc(C)cc2)o1	enzyme activity, inhibitor	1 µM	remaining activity	96%
Cn1c(=O)n(-c2ccc(C(C)(C)C#N)cc2)c2c3cc(-c4cnc5ccccc5c4)ccc3ncc21	enzyme activity, inhibitor	10 µM	remaining activity	84%
Nc1ncnc2occ(-c3ccc(NC(=O)Nc4cc(C(F)(F)F)ccc4F)cc3)c12	cell-free assay, inhibitor	20 µM	remaining signal	0%
CN(c1ncccc1CNc1nc(Nc2ccc3c(c2)CC(=O)N3)ncc1C(F)(F)F)S(C)(=O)=O	enzyme activity, inhibitor	1 µM	inhibition	11.3%
COc1cc2ncnc(Nc3ccc(Oc4ccccc4)cc3C)c2cc1OC	enzyme activity, inhibitor	1 µM	inhibition	1%
COc1cc(Nc2cnc(C#N)c(O[C@H](C)CN(C)C)n2)ncc1-c1cnn(C)c1	enzyme activity, inhibitor, radiometric	10 µM	remaining activity	40%
COc1ccc2c(c1)O[C@H](c1ccc(OC)c(OC)c1)C[C@@H]2NC(=O)C1(c2ccc3c(c2)OC(F)(F)O3)CC1	cell-free assay, competition with immobilised ligand	1 µM	remaining binding	88%
CC(C)(C)C(=O)c1sc(NC2CCCCC2)nc1N	enzyme activity, inhibitor	10 µM	remaining activity	107%
CCS(=O)(=O)c1cc2cc(C[C@@](O)(CC(C)(C)c3ccc(F)cc3C(N)=O)C(F)(F)F)[nH]c2cn1	cell-free assay, competition with immobilised ligand	1 µM	remaining binding	76%
O=C(CSc1nc2nccnc2c(=O)n1CCc1ccccc1)Nc1nccs1	enzyme activity, inhibitor	10 µM	inhibition	2%
CNC(=O)c1cc(Oc2ccc(NC(=O)Nc3ccc(Cl)c(C(F)(F)F)c3)cc2)ccn1	enzyme activity, inhibitor	10 µM	inhibition	38%
O=C(Nc1cnc(Oc2ccc(F)cc2)nc1)N1CCc2ncccc2[C@@H]1c1ccc(F)cc1	cell-free assay, competition with immobilised ligand	1 µM	remaining binding	100%
C[C@@H](N)[C@H]1CC[C@H](C(=O)Nc2ccncc2)CC1	cell-free assay	0.5 µM	remaining signal	26.3%
Cn1cncc1C1=CN(c2ncnc3[nH]cnc23)CCS1	enzyme activity, inhibitor, radiometric	50 nM	inhibition	19.6%
CC/C(=N\NC(=O)NCc1cccc(O)c1)c1ccc(O)c(C)c1O	enzyme activity, inhibitor	0.1 µM	inhibition	82.6%
